Experimental findings from ChEMBL document CHEMBL1138424, “Solid phase-assisted synthesis and screening of a small library of N-(4-hydroxyphenyl)retinamide (4-HPR) analogs” (2007) are described below.

The structures appear in SMILES notation. Activity calls are given as the source filed them. The rule behind the calls is not given here.

One assay deals with MCF7. Put plainly: Growth inhibition of human MCF7 cells at 10 uM after 48 hrs by fluorescein diacetate cell viability assay relative to 4-HPR. Format: functional. The essentials: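 MCF-7 human breast cancer cells received a single dose at a final 10−5M, with vehicle at 0.2% ethanol. Live cells were counted 48 hrs later by fluorescein diacetate viability assay. Activity was scored on a +/++/+++ scale against 4-HPR.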
With `CC1=C(/C=C/C(C)=C/C=C/C(C)=C/C(=O)Nc2ccc(O)c(Cl)c2)C(C)(C)CCC1`, the Activity result is listed as “>=50%”.

For the compound `CC1=C(/C=C/C(C)=C/C=C/C(C)=C/C(=O)Nc2cc([N+](=O)[O-])ccc2O)C(C)(C)CCC1`, the Activity result is given as “>=25%”.

As for `CC1=C(/C=C/C(C)=C/C=C/C(C)=C/C(=O)N(C)c2ccc(O)cc2)C(C)(C)CCC1`, the Activity result is on record as “>=25%”. The same measure, in the same setting: the same measure for `COC(=O)c1cc(NC(=O)/C=C(C)/C=C/C=C(C)/C=C/C2=C(C)CCCC2(C)C)ccc1O`: “>=25%”. Regarding `CC1=C(/C=C/C(C)=C/C=C/C(C)=C/C(=O)Nc2cccc(CO)c2)C(C)(C)CCC1`, the Activity result was “>=25%”. Still for that read-out and setting: to `CC1=C(/C=C/C(C)=C/C=C/C(C)=C/C(=O)Nc2ccc(C)cc2O)C(C)(C)CCC1` belongs “>=50%”; to `CC1=C(/C=C/C(C)=C/C=C/C(C)=C/C(=O)Nc2ccc(N)cc2)C(C)(C)CCC1`, “>=50%”; to `CC1=C(/C=C/C(C)=C/C=C/C(C)=C/C(=O)Nc2ccc([N+](=O)[O-])cc2O)C(C)(C)CCC1`, “>=100%”. Same read-out and setting: the same measure for `CC1=C(/C=C/C(C)=C/C=C/C(C)=C/C(=O)Nc2ccc(Cl)c(Cl)c2)C(C)(C)CCC1`: “>=25%”; for `CC1=C(/C=C/C(C)=C/C=C/C(C)=C/C(=O)Nc2ccc(Cl)cc2)C(C)(C)CCC1`: “>=25%”. Still for that read-out and setting: to `COc1ccc(NC(=O)/C=C(C)/C=C/C=C(C)/C=C/C2=C(C)CCCC2(C)C)cc1` belongs “>=25%”. Regarding `CC1=C(/C=C/C(C)=C/C=C/C(C)=C/C(=O)Nc2cc(Cl)ccc2O)C(C)(C)CCC1`, the Activity result is on record as “>=50%”. The same measure, in the same setting: the same measure for `CC1=C(/C=C/C(C)=C/C=C/C(C)=C/C(=O)Nc2ccccc2C(=O)O)C(C)(C)CCC1`: “>=25%”; for `CC1=C(/C=C/C(C)=C/C=C/C(C)=C/C(=O)Nc2ccccc2)C(C)(C)CCC1`: “>=25%”; for `CC1=C(/C=C/C(C)=C/C=C/C(C)=C/C(=O)Nc2ccc(C)c(O)c2)C(C)(C)CCC1`: “>=100%”. Consider `COC(=O)c1ccc(NC(=O)/C=C(C)/C=C/C=C(C)/C=C/C2=C(C)CCCC2(C)C)c(O)c1`, for which the Activity result is reported as “>=25%”. Same read-out and setting: to `CC1=C(/C=C/C(C)=C/C=C/C(C)=C/C(=O)Nc2ccc(O)cc2)C(C)(C)CCC1` [FENRETINIDE] belongs “>=100%”.

A further assay relates to MCF7. Put plainly: Induction of apoptosis in human MCF7 cells at 10 uM after 48 hrs by TUNEL assay relative to 4-HPR. Format: functional, cell-based. The method in brief: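 MCF-7 cells received a single dose at 10−5M, with vehicle as control. After 48 hr the % of TUNEL-labeled cells was scored. Values are means (+SEM) of three independent cell culture experiments, compared with standard 4-HPR.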
Regarding `CC1=C(/C=C/C(C)=C/C=C/C(C)=C/C(=O)Nc2ccc([N+](=O)[O-])cc2O)C(C)(C)CCC1`, the result was Active. On the same count and under the same terms, the same measure for `CC1=C(/C=C/C(C)=C/C=C/C(C)=C/C(=O)Nc2ccc(C)c(O)c2)C(C)(C)CCC1`: “Active”; for `COC(=O)c1ccc(NC(=O)/C=C(C)/C=C/C=C(C)/C=C/C2=C(C)CCCC2(C)C)c(O)c1`: “Active”.
